Laboratory results reported in ChEMBL document CHEMBL4325889, “Natural products hybrids: 3,5,4'-Trimethoxystilbene-5,6,7-trimethoxyflavone chimeric analogs as potential cytotoxic agents against diverse human cancer cells” (Eur J Med Chem, 2019).

How the values were obtained:
Assay type in all cases: functional
CCRF-CEM = assay: Growth inhibition of human CCRF-CEM cells at 10 uM after 48 hrs by SRB assay relative to control; settings: read-out: GI
In short: (§1)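 Screened at the National Cancer Institute by the standard NCI protocol using the sulforhodamine B assay, which measures cellular protein. Single dose of 10 µM. Result is percent growth inhibition; values above 100% mean cell number fell below the initial population. Values are the average of duplicates.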

K562 = assay: Growth inhibition of human K562 cells at 10 uM after 48 hrs by SRB assay relative to control; settings: K562, 48 h, read-out: GI; in short: as §1
MOLT-4 = assay: Growth inhibition of human MOLT4 cells at 10 uM after 48 hrs by SRB assay relative to control; settings: MOLT-4, 48 h, read-out: GI; in short: as §1
RPMI-8226 = assay: Growth inhibition of human RPMI8226 cells at 10 uM after 48 hrs by SRB assay relative to control; settings: RPMI-8226, 48 h, read-out: GI; in short: as §1
A549 = assay: Growth inhibition of human A549 cells at 10 uM after 48 hrs by SRB assay relative to control; settings: A549, 48 h, read-out: GI; in short: as §1
HOP-62 = assay: Growth inhibition of human HOP62 cells at 10 uM after 48 hrs by SRB assay relative to control; settings: HOP-62, 48 h, read-out: GI; in short: as §1
NCI-H226 = assay: Growth inhibition of human NCI-H226 cells at 10 uM after 48 hrs by SRB assay relative to control; settings: NCI-H226, 48 h, read-out: GI; in short: as §1
NCI-H23 = assay: Growth inhibition of human NCI-H23 cells at 10 uM after 48 hrs by SRB assay relative to control; settings: NCI-H23, 48 h, read-out: GI; in short: as §1
NCI-H522 = assay: Growth inhibition of human NCI-H522 cells at 10 uM after 48 hrs by SRB assay relative to control; settings: NCI-H522, 48 h, read-out: GI; in short: as §1
HCC 2998 = assay: Growth inhibition of human HCC2998 cells at 10 uM after 48 hrs by SRB assay relative to control; settings: HCC 2998, 48 h, read-out: GI; in short: as §1
HCT-15 = assay: Growth inhibition of human HCT15 cells at 10 uM after 48 hrs by SRB assay relative to control; settings: HCT-15, 48 h, read-out: GI; in short: as §1
KM12 = assay: Growth inhibition of human KM12 cells at 10 uM after 48 hrs by SRB assay relative to control; settings: KM12, 48 h, read-out: GI; in short: as §1
SW-620 = assay: Growth inhibition of human SW620 cells at 10 uM after 48 hrs by SRB assay relative to control; settings: SW-620, 48 h, read-out: GI
In short: (§2)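 NCI screen against its human cancer cell line panel by the standard NCI protocol, SRB protein stain. Single dose of 10 μM. Percent growth inhibition versus control; values above 100% mean the cell population fell below the starting number. Each value is the mean of duplicates.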

SNB-19 = assay: Growth inhibition of human SNB19 cells at 10 uM after 48 hrs by SRB assay relative to control; settings: SNB-19, 48 h, read-out: GI; in short: as §2
SNB-75 = assay: Growth inhibition of human SNB75 cells at 10 uM after 48 hrs by SRB assay relative to control; settings: SNB-75, 48 h, read-out: GI; in short: as §2
Malme-3M = assay: Growth inhibition of human MALME-3M cells at 10 uM after 48 hrs by SRB assay relative to control; settings: read-out: GI; in short: as §1
MDA-MB-435 = assay: Growth inhibition of human MDA-MB-435 cells at 10 uM after 48 hrs by SRB assay relative to control; settings: MDA-MB-435, 48 h, read-out: GI; in short: as §1
SK-MEL-28 = assay: Growth inhibition of human SK-MEL-28 cells at 10 uM after 48 hrs by SRB assay relative to control; settings: SK-MEL-28, 48 h, read-out: GI; in short: as §1
SK-MEL-5 = assay: Growth inhibition of human SK-MEL-5 cells at 10 uM after 48 hrs by SRB assay relative to control; settings: SK-MEL-5, 48 h, read-out: GI; in short: as §1
UACC-257 = assay: Growth inhibition of human UACC257 cells at 10 uM after 48 hrs by SRB assay relative to control; settings: UACC-257, 48 h, read-out: GI; in short: as §2
UACC-62 = assay: Growth inhibition of human UACC62 cells at 10 uM after 48 hrs by SRB assay relative to control; settings: UACC-62, 48 h, read-out: GI; in short: as §2
OVCAR-3 = assay: Growth inhibition of human OVCAR3 cells at 10 uM after 48 hrs by SRB assay relative to control; settings: OVCAR-3, 48 h, read-out: GI; in short: as §1
OVCAR-4 = assay: Growth inhibition of human OVCAR4 cells at 10 uM after 48 hrs by SRB assay relative to control; settings: OVCAR-4, 48 h, read-out: GI; in short: as §1
OVCAR-8 = assay: Growth inhibition of human OVCAR8 cells at 10 uM after 48 hrs by SRB assay relative to control; settings: OVCAR-8, 48 h, read-out: GI; in short: as §1
786-0 = assay: Growth inhibition of human 786-0 cells at 10 uM after 48 hrs by SRB assay relative to control; settings: 786-0, 48 h, read-out: GI; in short: as §1
ACHN = assay: Growth inhibition of human ACHN cells at 10 uM after 48 hrs by SRB assay relative to control; settings: read-out: GI; in short: as §1
RXF 393 = assay: Growth inhibition of human RXF393 cells at 10 uM after 48 hrs by SRB assay relative to control; settings: RXF 393, 48 h, read-out: GI; in short: as §1
SN12C = assay: Growth inhibition of human SN12C cells at 10 uM after 48 hrs by SRB assay relative to control; settings: read-out: GI; in short: as §1
TK-10 = assay: Growth inhibition of human TK10 cells at 10 uM after 48 hrs by SRB assay relative to control; settings: TK-10, 48 h, read-out: GI; in short: as §2
DU-145 = assay: Growth inhibition of human DU145 cells at 10 uM after 48 hrs by SRB assay relative to control; settings: DU-145, 48 h, read-out: GI; in short: as §1
MCF7 = assay: Growth inhibition of human MCF7 cells at 10 uM after 48 hrs by SRB assay relative to control; settings: MCF7, 48 h, read-out: GI; in short: as §1
Hs-578T = assay: Growth inhibition of human Hs 578T cells at 10 uM after 48 hrs by SRB assay relative to control; settings: read-out: GI; in short: as §1
MDA-MB-468 = assay: Growth inhibition of human MDA-MB-468 cells at 10 uM after 48 hrs by SRB assay relative to control; settings: MDA-MB-468, 48 h, read-out: GI; in short: as §1
SR = assay: Growth inhibition of human SR cells at 10 uM after 48 hrs by SRB assay relative to control; settings: read-out: GI; in short: as §2
NCI-H460 = assay: Growth inhibition of human NCI-H460 cells at 10 uM after 48 hrs by SRB assay relative to control; settings: NCI-H460, 48 h, read-out: GI; in short: as §1

| SMILES | inhibition of growth at 10 µM (CCRF-CEM) | inhibition of growth at 10 µM (MOLT-4) | inhibition of growth at 10 µM (RPMI-8226) | inhibition of growth at 10 µM (A549) | inhibition of growth at 10 µM (NCI-H226) | inhibition of growth at 10 µM (NCI-H23) | inhibition of growth at 10 µM (HCC 2998) | inhibition of growth at 10 µM (HCT-15) | inhibition of growth at 10 µM (KM12) | inhibition of growth at 10 µM (SW-620) | inhibition of growth at 10 µM (SNB-19) | inhibition of growth at 10 µM (SNB-75) | inhibition of growth at 10 µM (Malme-3M) | inhibition of growth at 10 µM (MDA-MB-435) | inhibition of growth at 10 µM (SK-MEL-28) | inhibition of growth at 10 µM (SK-MEL-5) | inhibition of growth at 10 µM (UACC-257) | inhibition of growth at 10 µM (UACC-62) | inhibition of growth at 10 µM (OVCAR-3) | inhibition of growth at 10 µM (OVCAR-4) | further results |
| --- | --- | --- | --- | --- | --- | --- | --- | --- | --- | --- | --- | --- | --- | --- | --- | --- | --- | --- | --- | --- | --- |
| COc1ccccc1C(=O)Nc1cccc(-c2cc(=O)c3c(OC)c(OC)c(OC)cc3o2)c1 | 84% | 71.2% | 93.2% | 51.8% | 41.6% | 37.6% | 32.2% | 58.5% | 61.6% | 36.6% | 63.8% | 16.8% | 34.5% | 56.5% | 44% | 75% | 38.5% | 56.9% | 48.6% | 41% | inhibition of growth at 10 µM (K562): 63.6%; inhibition of growth at 10 µM (HOP-62): 42.2%; inhibition of growth at 10 µM (NCI-H522): 55.7%; inhibition of growth at 10 µM (OVCAR-8): 61.3%; inhibition of growth at 10 µM (786-0): 54.7%; inhibition of growth at 10 µM (ACHN): 57%; inhibition of growth at 10 µM (RXF 393): 41%; inhibition of growth at 10 µM (SN12C): 59%; inhibition of growth at 10 µM (TK-10): 46.6%; inhibition of growth at 10 µM (DU-145): 55.1%; inhibition of growth at 10 µM (MCF7): 46.6%; inhibition of growth at 10 µM (Hs-578T): 76.4%; inhibition of growth at 10 µM (MDA-MB-468): 60.8% |
| COc1cccc(C(=O)Nc2cccc(-c3cc(=O)c4c(OC)c(OC)c(OC)cc4o3)c2)c1 | 56.1% | 53.3% | 83.2% | 44.1% | 28% | 33.9% | 19.5% | 46.6% | 53.9% | 22.8% | 29.6% | 32.6% | 12.8% | 23.4% | 27% | 39.4% | 3.66% | 41.1% | 24.6% | 37.7% | inhibition of growth at 10 µM (K562): 62%; inhibition of growth at 10 µM (HOP-62): 30.2%; inhibition of growth at 10 µM (NCI-H522): 58.4%; inhibition of growth at 10 µM (OVCAR-8): 47.7%; inhibition of growth at 10 µM (786-0): 47.2%; inhibition of growth at 10 µM (ACHN): 42.1%; inhibition of growth at 10 µM (RXF 393): 28.9%; inhibition of growth at 10 µM (SN12C): 38.7%; inhibition of growth at 10 µM (TK-10): 17.2%; inhibition of growth at 10 µM (DU-145): 32.6%; inhibition of growth at 10 µM (MCF7): 21.3%; inhibition of growth at 10 µM (Hs-578T): 43.2%; inhibition of growth at 10 µM (MDA-MB-468): 5.72% |
| Cc1ccc(NC(=O)c2ccc(CN3CCN(C)CC3)cc2)cc1Nc1nccc(-c2cccnc2)n1 [IMATINIB] | 6.6% | 18% | 12.6% | 3.8% | 10.6% | 17.1% | -22% | 11.5% | -6.7% | -10% | -12.2% | 0.6% | -13.7% | 7.4% | -9.4% | 22.3% | 2.8% | 7.7% | -10.3% | -0.1% | inhibition of growth at 10 µM (SR): 14.6%; inhibition of growth at 10 µM (NCI-H460): 3.2%; inhibition of growth at 10 µM (OVCAR-8): 8.4%; inhibition of growth at 10 µM (786-0): 5%; inhibition of growth at 10 µM (ACHN): -1%; inhibition of growth at 10 µM (RXF 393): 5.7%; inhibition of growth at 10 µM (SN12C): 6%; inhibition of growth at 10 µM (TK-10): -10%; inhibition of growth at 10 µM (DU-145): 14.4%; inhibition of growth at 10 µM (MCF7): 8.1%; inhibition of growth at 10 µM (Hs-578T): 9.9%; inhibition of growth at 10 µM (MDA-MB-468): 29.1% |
